The target of one data set is Cytochrome P450 2D6 (Homo sapiens, UniProt P10635). In words: Inhibition of CYP2D6 in human liver microsomes using dextromethorphan as substrate. The format is ADME, Microsome. In short, it runs like this:
(§1)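 Human liver microsomes with a cocktail of CYP-specific probe substrates; metabolite formation monitored for each probe reaction. Test compound (fumarate) at 0.01, 0.1, 1, 10 and 100 μM. Control inhibitors run at a single concentration for each probe reaction. IC50 estimated.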
For orientation: Liver microsomes are a subcellular fraction often used to study metabolism.

Data set [1] in a line: MRT in C57BL6 mouse at 0.3 to 3 mg/kg, iv. The format is ADME, organism-based. To be noted: in vivo, dose 0.3-3 mg/kg. In short, it runs like this: (§2)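 Single iv dose of 0.3, 1 or 3 mg/kg in 0.9 % saline, three animals per dose (C57Bl6 mice, Wistar rats). Terminal cardiac-puncture blood under isoflurane at six time points. Plasma protein-precipitated and assayed by UHPLC–MS/MS (LLOQ 1 ng/mL). Parameters from non-compartmental analysis.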

The next data set addresses Cytochrome P450 2C19 (Homo sapiens, UniProt P33261). In words: Inhibition of CYP2C19 in human liver microsomes using omeprazole as substrate. The format is ADME, Microsome. The method in brief: as §1
The nature of data set [2]: Drug metabolism in rat liver microsome measured at 60 mins by UPLC/QE-orbitrap-MS method. In kind it is ADME. The following applies: microsomes, 1 h. The method in brief: (§3)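 Test compound as fumarate salt incubated with human, dog, mouse or rat liver microsomes over 0–60 min. Parent remaining measured by UPLC/QE-orbitrap-MS as relative LC/MS peak area (% of 0 min), n = 1.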

A further data set deals with T1, Cytochrome P450 2A6 (Homo sapiens, UniProt P11509).
T1 sequence (P11509 whole entry): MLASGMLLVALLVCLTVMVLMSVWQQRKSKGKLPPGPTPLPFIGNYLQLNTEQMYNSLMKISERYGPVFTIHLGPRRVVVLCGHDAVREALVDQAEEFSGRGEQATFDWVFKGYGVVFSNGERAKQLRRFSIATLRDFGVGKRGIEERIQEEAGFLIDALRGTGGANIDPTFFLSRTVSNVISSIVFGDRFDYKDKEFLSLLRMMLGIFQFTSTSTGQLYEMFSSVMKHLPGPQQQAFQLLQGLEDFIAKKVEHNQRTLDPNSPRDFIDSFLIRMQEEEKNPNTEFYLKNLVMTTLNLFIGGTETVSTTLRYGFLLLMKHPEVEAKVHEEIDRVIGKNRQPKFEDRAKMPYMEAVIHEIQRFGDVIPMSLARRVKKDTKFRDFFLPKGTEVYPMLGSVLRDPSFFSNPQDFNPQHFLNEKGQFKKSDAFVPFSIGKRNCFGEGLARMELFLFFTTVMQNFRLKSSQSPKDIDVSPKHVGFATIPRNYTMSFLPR
Description: Inhibition of CYP2A6 in human liver microsomes using coumarin as substrate. The format is ADME, Microsome. In short, it runs like this: as §1

Data set [3] can be described thus: Clearance in C57BL6 mouse at 0.3 to 3 mg/kg, iv. In kind it is ADME, organism-based. The following applies: in vivo, dose 0.3-3 mg/kg. In short, it runs like this: as §2
Another data set addresses T2, Cytochrome P450 2C8 (Homo sapiens, UniProt P10632).
T2 sequence (P10632 whole entry): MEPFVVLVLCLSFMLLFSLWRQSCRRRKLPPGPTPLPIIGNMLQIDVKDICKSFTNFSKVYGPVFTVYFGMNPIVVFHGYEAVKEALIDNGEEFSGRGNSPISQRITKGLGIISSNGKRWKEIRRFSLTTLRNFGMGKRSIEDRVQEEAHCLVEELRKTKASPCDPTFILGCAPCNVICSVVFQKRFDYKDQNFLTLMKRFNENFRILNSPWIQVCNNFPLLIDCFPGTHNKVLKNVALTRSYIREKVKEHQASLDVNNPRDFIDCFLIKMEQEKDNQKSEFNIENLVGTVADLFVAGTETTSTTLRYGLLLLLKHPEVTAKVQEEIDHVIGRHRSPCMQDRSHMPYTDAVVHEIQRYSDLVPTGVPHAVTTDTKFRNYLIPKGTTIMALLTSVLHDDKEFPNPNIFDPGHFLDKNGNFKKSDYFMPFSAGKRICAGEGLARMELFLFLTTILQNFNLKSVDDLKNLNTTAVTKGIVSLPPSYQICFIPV
Description: Inhibition of CYP2C8 in human liver microsomes using repaglinide as substrate. In kind it is ADME, Microsome. The method in brief: as §1

Data set [4] can be described thus: Half life in C57BL6 mouse at 0.3 to 3 mg/kg, iv. In kind it is ADME, organism-based. To be noted: in vivo, dose 0.3-3 mg/kg. In short, it runs like this:
as §2

Data set [5] can be described thus: Drug metabolism in rat liver microsome measured at 40 mins by UPLC/QE-orbitrap-MS method. The following applies: microsomes. In kind it is ADME. The method in brief: as §3
A short description of data set [6]: Drug metabolism in rat liver microsome measured at 20 mins by UPLC/QE-orbitrap-MS method. In kind it is ADME. To be noted: microsomes. The method in brief:
as §3

A short description of data set [7]: Drug metabolism in mouse liver microsome measured at 10 mins by UPLC/QE-orbitrap-MS method. In kind it is ADME. To be noted: microsomes. The method in brief:
as §3

Data set [8] can be described thus: Drug metabolism in mouse liver microsome measured at 20 mins by UPLC/QE-orbitrap-MS method. The format is ADME. To be noted: microsomes. In short, it runs like this: as §3
In the next data set the target is T3, Cytochrome P450 2B6 (Homo sapiens, UniProt P20813).
T3 sequence (P20813 whole entry): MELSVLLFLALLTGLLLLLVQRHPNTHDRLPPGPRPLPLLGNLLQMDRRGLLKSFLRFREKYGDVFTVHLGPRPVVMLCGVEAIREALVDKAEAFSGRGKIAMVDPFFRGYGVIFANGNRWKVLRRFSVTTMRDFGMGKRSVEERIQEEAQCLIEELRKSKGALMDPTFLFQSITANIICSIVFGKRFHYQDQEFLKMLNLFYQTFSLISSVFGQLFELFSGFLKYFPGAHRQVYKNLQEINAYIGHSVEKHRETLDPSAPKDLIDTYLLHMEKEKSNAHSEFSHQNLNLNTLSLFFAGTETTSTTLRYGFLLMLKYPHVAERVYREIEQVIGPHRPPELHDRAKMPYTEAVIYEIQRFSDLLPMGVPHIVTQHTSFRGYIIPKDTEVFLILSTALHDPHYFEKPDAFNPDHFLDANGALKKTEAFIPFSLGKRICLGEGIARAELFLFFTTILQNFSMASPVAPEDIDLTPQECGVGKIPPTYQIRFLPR
Description: Inhibition of CYP2B6 in human liver microsomes using bupropion as substrate. In kind it is ADME, Microsome. The method in brief: as §1

Data set [9] can be described thus: Drug metabolism in dog liver microsome measured at 20 mins by UPLC/QE-orbitrap-MS method. The format is ADME, Canis lupus familiaris. To be noted: microsomes. In short, it runs like this: as §3
Data set [10] in a line: Drug metabolism in mouse liver microsome measured at 60 mins by UPLC/QE-orbitrap-MS method. The format is ADME. To be noted: microsomes, 1 h. The method in brief: as §3
Data set [11] is described as follows: Toxicity in C57BL/6 mouse assessed as reversal of scopolamine-induced spontaneous alternation deficit at 3 mg/kg, sc incubated for 30 mins. In kind it is organism-based. The following applies: in vivo, 0.5 h.
For data set [12], the target named is 5-hydroxytryptamine receptor 4 (Homo sapiens, UniProt Q13639). Description: Binding affinity to human recombinant 5HT4 receptor assessed as inhibition constant incubated for 60 mins.
The target in data set [13] is T4, Cytochrome P450 3A4 (Homo sapiens, UniProt P08684). Description: Inhibition of CYP3A4 in human liver microsomes using Omeprazole as substrate. In kind it is ADME, Microsome. The method in brief: as §1
Data set [14] in a line: Drug metabolism in human liver microsome measured at 10 mins by UPLC/QE-orbitrap-MS method. To be noted: microsomes. In kind it is ADME. The method in brief:
as §3

The target of data set [15] is T4, Cytochrome P450 3A4. In words: Inhibition of CYP3A4 in human liver microsomes using Midazolam as substrate. The format is ADME, Microsome. The method in brief: as §1
Data set [16] can be described thus: Clearance in C57BL6 mouse at 3 mg/kg, iv. The format is ADME, organism-based. The following applies: in vivo. The method in brief: as §2

T4 sequence (P08684 whole entry): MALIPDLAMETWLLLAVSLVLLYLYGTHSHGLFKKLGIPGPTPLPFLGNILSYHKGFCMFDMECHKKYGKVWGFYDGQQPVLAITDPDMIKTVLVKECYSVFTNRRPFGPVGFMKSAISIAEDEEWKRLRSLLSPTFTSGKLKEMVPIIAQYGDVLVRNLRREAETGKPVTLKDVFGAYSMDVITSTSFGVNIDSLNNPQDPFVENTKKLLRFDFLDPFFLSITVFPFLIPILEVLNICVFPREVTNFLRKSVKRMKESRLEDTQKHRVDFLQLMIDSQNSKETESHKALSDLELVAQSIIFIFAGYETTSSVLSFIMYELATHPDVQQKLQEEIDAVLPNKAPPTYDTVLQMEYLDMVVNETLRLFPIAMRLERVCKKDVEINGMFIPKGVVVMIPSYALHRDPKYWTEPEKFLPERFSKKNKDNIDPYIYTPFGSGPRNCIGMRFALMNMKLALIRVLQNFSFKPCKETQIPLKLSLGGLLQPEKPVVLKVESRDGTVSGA
Chain of Cytochrome P450 2C19 (P33261 whole entry): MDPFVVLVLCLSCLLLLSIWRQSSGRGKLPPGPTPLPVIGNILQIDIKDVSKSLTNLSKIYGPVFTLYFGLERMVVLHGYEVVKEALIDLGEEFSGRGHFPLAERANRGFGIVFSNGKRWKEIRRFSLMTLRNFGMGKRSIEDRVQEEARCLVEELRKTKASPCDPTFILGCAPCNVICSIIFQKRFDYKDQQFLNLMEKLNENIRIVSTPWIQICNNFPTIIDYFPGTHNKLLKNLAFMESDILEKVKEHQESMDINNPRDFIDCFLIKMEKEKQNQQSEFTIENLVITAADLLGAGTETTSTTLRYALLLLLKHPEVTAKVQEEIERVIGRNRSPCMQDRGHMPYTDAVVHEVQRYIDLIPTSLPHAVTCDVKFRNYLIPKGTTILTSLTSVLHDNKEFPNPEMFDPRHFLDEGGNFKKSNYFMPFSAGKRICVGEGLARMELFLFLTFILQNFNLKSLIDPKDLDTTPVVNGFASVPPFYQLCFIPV
Chain of 5-hydroxytryptamine receptor 4 (Q13639 whole entry): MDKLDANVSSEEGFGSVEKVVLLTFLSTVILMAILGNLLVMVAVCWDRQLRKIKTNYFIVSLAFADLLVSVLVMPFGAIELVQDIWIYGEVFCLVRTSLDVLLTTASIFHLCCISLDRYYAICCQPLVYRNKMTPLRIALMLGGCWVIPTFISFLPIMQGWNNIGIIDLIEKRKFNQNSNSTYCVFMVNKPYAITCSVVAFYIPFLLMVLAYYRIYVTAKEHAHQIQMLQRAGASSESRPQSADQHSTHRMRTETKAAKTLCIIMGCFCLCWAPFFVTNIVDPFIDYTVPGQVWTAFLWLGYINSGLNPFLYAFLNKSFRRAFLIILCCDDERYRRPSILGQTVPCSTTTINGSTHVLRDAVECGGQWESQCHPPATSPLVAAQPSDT
Chain of Cytochrome P450 2D6 (P10635 whole entry): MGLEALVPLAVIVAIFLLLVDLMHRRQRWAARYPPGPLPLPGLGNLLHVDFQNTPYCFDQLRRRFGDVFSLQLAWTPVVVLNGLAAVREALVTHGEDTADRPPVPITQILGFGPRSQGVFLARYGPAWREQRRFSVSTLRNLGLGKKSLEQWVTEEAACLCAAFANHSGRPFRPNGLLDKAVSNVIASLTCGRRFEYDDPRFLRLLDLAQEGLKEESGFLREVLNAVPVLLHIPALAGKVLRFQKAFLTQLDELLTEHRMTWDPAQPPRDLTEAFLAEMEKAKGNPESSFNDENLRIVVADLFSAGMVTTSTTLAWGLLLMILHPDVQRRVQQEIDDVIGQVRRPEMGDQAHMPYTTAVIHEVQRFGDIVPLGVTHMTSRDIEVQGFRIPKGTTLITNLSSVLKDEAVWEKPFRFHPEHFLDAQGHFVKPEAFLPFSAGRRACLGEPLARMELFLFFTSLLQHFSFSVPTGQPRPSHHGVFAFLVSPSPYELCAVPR

As for `COc1cc(N)c(F)cc1C(=O)CCC1CCN(CC2CCCCC2)CC1.O=C(O)/C=C/C(=O)O`, the half-inhibitory concentration (IC50) – broadly, the point on the concentration scale where inhibition reaches its midpoint – is 600 nM against Cytochrome P450 2D6; 7.2 µM on Cytochrome P450 2C19; over 100 µM against Cytochrome P450 2A6; over 100 µM on Cytochrome P450 2C8; 95.7 µM at Cytochrome P450 2B6; 5.4 µM at Cytochrome P450 3A4 [13]. For the same compound, the 50% inhibitory concentration (IC50) against Cytochrome P450 3A4 [15] came out at 23.1 µM. In data set [1], the MRT (usually the average time that molecules of a dose stay in the body) is 1.15 h. Further, the Drug metabolism in data set [2] was 6%; in [5], 6%; in data set [6], 10%; in data set [7] it was 63%; in data set [8] it was 44%; in [9] it was 60%. Also, the Drug metabolism in data set [10] is 17%; in [14] it was 89%. For the same compound, the results for the clearance in data set [3] and in [16] were 35.5 mL/min/kg and 191 mL/min/kg, respectively. For the same compound, the half-life (usually how long it takes for the measured level to halve) in data set [4] is 47.8 min. In addition, the Activity entry in data set [11] was “Non-toxic”. Moreover, the inhibition constant (Ki) (commonly the equilibrium dissociation constant of an inhibitor or competing ligand from its target) in data set [12] amounted to 16.3 nM.
